The record followed here is ChEMBL document CHEMBL3525986, “Nicotinamide N-oxidation by CYP2E1 in human liver microsomes” (Drug Metab Dispos, 2013).

Common to all, as to assay type: ADME
The target of data set [1] is T1, Cytochrome P450 2E1 (Homo sapiens, UniProt P05181). Kind of data set: Drug metabolism in human liver microsomes assessed as CYP2E1-mediated nicotinamide N-oxide formation at 3 mM after 30 mins by HPLC analysis. The settings on record: 0.5 h, 3000 µM. The method in brief:
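Pooled human liver microsomes at 1 mg/ml in 0.1 M NaH2PO4, pH 7.4, with 1mM NADPH were preincubated 2 min at 37°C. NAM was added at varied concentrations and run 30 min, then stopped with ice-cold methanol. N-oxide was measured by HILIC HPLC with UV at 254 nm against a standard curve. Km and Vmax came from a Michaelis-Menten nonlinear fit. Triplicates.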

The target of data set [2] is T1, Cytochrome P450 2E1. Kind of data set: Drug metabolism in human liver microsomes assessed as CYP2E1-mediated nicotinamide N-oxide formation preincubated for 5 mins at 45 degC after 30 mins by HPLC analysis in absence of NADPH. The settings on record: 0.5 h. The method in brief:
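Before assay, HLM were heated 5 min at 45°C with or without NADPH. Incubation then ran with 2 mM NAM for 30 min in pH 7.4 phosphate buffer. NAM N-oxide was quantified by HILIC HPLC (UV 254 nm) from a standard curve. Triplicate determinations, t-test.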

The target of data set [3] is T2, Flavin-containing monooxygenase 3 (Homo sapiens, UniProt P31513).
T2 sequence (P31513 whole entry): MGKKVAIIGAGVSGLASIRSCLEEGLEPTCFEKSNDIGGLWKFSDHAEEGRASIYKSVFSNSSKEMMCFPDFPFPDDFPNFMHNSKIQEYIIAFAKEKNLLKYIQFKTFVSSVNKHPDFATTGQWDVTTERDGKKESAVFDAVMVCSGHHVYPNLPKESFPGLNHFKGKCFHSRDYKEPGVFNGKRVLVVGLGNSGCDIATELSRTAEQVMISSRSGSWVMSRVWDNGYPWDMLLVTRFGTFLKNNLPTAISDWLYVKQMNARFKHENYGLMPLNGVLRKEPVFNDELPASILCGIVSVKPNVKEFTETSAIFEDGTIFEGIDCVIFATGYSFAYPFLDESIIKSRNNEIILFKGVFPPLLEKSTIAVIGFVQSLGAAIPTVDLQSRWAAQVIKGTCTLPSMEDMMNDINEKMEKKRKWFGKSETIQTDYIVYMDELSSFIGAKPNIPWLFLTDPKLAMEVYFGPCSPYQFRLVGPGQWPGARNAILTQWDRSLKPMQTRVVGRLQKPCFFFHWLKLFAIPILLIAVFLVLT
Kind of data set: Drug metabolism in insect microsomes assessed as FMO3 (unknown origin)-mediated nicotinamide N-oxide formation after 30 mins by HPLC analysis. To be noted: 0.5 h.

Data set [4] addresses T1, Cytochrome P450 2E1. Kind of data set: Drug metabolism in human liver microsomes assessed as diethyldithiocarbamate-mediated reduction of CYP2E1-mediated nicotinamide N-oxide formation at 2 mM by HPLC analysis relative to control. To be noted: 2000 µM. The method in brief:
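Microsomes (1 mg/ml HLM, 1mM NADPH, pH 7.4) were preincubated 30 min with 100 μM diethyldithiocarbamate (final 0.1% methanol). Then 2 mM NAM was added for 30 min at 37°C. N-oxide was quantified by HILIC HPLC at 254 nm versus control. Triplicate means, t-test.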
(In general: Liver microsomes are vesicles of endoplasmic reticulum, rich in cytochrome P450 enzymes.)

Data set [5] deals with T3, Cytochrome P450 2A6 (Homo sapiens, UniProt P11509).
T3 sequence (P11509 whole entry): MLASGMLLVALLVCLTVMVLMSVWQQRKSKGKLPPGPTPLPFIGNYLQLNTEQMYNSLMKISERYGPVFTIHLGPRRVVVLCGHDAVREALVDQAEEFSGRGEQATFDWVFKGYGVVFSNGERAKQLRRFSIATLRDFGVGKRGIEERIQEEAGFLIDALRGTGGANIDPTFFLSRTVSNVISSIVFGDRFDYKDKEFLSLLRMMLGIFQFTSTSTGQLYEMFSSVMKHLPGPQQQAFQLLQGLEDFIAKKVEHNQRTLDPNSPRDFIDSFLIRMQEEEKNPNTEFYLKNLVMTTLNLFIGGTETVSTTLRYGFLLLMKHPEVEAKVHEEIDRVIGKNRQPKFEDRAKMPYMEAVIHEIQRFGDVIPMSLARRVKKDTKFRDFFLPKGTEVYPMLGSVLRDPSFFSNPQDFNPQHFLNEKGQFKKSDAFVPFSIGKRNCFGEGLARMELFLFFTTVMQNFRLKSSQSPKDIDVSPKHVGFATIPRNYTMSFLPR
Kind of data set: Drug metabolism in human liver microsomes assessed as CYP2A6-mediated nicotinamide N-oxide formation by HPLC analysis.

Data set [6] has as its target T4, Cytochrome P450 2B6 (Homo sapiens, UniProt P20813).
T4 sequence (P20813 whole entry): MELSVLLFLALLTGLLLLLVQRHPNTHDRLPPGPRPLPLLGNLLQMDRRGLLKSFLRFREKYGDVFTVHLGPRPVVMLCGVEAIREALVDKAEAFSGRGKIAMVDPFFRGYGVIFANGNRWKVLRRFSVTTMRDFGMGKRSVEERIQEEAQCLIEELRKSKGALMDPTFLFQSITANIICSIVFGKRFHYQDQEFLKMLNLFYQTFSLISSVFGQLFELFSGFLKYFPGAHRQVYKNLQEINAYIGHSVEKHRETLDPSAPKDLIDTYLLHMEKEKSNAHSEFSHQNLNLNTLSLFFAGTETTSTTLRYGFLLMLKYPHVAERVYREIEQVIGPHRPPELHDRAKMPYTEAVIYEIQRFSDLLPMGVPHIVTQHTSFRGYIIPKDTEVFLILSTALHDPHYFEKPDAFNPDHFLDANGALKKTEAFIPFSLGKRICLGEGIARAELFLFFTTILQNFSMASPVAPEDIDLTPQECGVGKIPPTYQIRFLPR
Kind of data set: Drug metabolism in human liver microsomes assessed as CYP2B6-mediated nicotinamide N-oxide formation by HPLC analysis.

Data set [7] concerns the target T1, Cytochrome P450 2E1. Put plainly: Drug metabolism in human liver microsomes assessed as chlorzoxazone-mediated reduction of CYP2E1-mediated nicotinamide N-oxide formation at 2 mM by HPLC analysis relative to control. To be noted: 2000 µM. The method in brief: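 Human liver microsomes (1 mg/ml, 1mM NADPH, pH 7.4) were incubated with 2 mM NAM plus 100 μM chlorzoxazone (final 1% acetonitrile) for 30 min at 37°C. Methanol quench, then HILIC HPLC, UV 254 nm. Compared against solvent control; triplicates, t-test.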

Data set [8] addresses T1, Cytochrome P450 2E1. Kind of data set: Drug metabolism in human liver microsomes assessed as antibody-mediated reduction in CYP2E1-mediated nicotinamide N-oxide formation at 2 mM by HPLC analysis relative to control. Details: scale not given: the % may be the effect or the level left. To be noted: 2000 µM. The method in brief:
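HLM (1 mg/ml, pH 7.4 phosphate, 1mM NADPH) were preincubated 5 min at 37°C with 15 microgram anti-CYP2E1 or control mouse antibody. Control antibody was dialysed against Tris to remove azide. Then 2 mM NAM was added for 30 min. HPLC-UV 254 nm quantitation was expressed against the control antibody. Triplicates.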

The target of data set [9] is T1, Cytochrome P450 2E1. Put plainly: Drug metabolism in insect microsomes assessed as CYP2E1 (unknown origin)-mediated nicotinamide N-oxide formation after 30 mins by HPLC analysis. The settings on record: 0.5 h. The method in brief: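 Insect cell microsomes overexpressing CYP2E1 were diluted 4-fold with control insect microsomes. Otherwise run as for HLM: pH 7.4 phosphate, 1mM NADPH, 37°C, 30 min, across a range of NAM concentrations. Methanol stop, HILIC HPLC with UV at 254 nm. Triplicates.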

The structures appear in SMILES notation.

T1 sequence (P05181 whole entry): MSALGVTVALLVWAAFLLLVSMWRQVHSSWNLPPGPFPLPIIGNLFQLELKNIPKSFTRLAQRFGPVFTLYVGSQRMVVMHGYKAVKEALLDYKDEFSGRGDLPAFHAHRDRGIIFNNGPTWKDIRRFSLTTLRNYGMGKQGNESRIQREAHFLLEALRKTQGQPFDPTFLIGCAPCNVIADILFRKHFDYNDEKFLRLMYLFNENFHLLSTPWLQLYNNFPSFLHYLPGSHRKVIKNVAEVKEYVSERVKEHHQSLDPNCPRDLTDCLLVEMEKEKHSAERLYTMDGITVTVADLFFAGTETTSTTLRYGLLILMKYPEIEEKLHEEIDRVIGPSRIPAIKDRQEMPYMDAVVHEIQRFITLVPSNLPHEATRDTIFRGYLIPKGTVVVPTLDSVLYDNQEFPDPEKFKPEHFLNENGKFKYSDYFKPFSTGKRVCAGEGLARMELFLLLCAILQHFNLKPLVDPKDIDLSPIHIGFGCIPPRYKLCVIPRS

Turning to `NC(=O)c1cccnc1` [NIACINAMIDE], the Drug metabolism entry in data set [1] is listed as “metabolite_detected”; in data set [2], “metabolite_detected”; in data set [3], “metabolite_not_detected”; in data set [5], “metabolite_not_detected”; in [6] it was “metabolite_not_detected”; in data set [9], “Dose-dependent effect”. Also, the “fold change (FC)” value is given as 8 in [4] and over 5 in [7]. In data set [8], the Activity is under 8%.
